This is an account of results in PMC6957258 (Bioorganic & medicinal chemistry, 2013).

Assay [1] concerns CCI-induced cold allodynia (neuropathic pain model). As to conditions: rat, po; cited from earlier work.
Assay [2] has as its system capsaicin-induced hypothermia. The note with it: mice; cited from earlier work.
Assay [3] deals with T1, human TRPV1 (Homo sapiens, UniProt Q8NER1). The experiment in a line: FLIPR antagonism of capsaicin. In kind it is cell-based.
In assay [4] the target is T1, human TRPV1. The experiment in a line: FLIPR antagonism of pH activation, hTRPV1 in CHO cells. The note with it: read-out: IC50 [pH], inhibition of pH activation. In kind it is cell-based.
For assay [5], the system named is capsaicin-induced hypothermia. The experiment in a line: Capsaicin-induced hypothermia in mice. In kind it is in vivo. As to conditions: for inhibition of the effect of capsaicin on body temperature: 0.3 mg/Kg po 15 min before capsaicin 3 mg/Kg ip. In outline:
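Mice, n = 5 per group. Body temperature (°C) was recorded after capsaicin challenge, with readings taken up to 60 min. Data are given as mean ± SEM and compared with vehicle-treated animals, with significance at p < 0.05.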

Structures are written as SMILES. Where two headings read alike, the source gives them in different places.

T1 sequence (Q8NER1 whole entry): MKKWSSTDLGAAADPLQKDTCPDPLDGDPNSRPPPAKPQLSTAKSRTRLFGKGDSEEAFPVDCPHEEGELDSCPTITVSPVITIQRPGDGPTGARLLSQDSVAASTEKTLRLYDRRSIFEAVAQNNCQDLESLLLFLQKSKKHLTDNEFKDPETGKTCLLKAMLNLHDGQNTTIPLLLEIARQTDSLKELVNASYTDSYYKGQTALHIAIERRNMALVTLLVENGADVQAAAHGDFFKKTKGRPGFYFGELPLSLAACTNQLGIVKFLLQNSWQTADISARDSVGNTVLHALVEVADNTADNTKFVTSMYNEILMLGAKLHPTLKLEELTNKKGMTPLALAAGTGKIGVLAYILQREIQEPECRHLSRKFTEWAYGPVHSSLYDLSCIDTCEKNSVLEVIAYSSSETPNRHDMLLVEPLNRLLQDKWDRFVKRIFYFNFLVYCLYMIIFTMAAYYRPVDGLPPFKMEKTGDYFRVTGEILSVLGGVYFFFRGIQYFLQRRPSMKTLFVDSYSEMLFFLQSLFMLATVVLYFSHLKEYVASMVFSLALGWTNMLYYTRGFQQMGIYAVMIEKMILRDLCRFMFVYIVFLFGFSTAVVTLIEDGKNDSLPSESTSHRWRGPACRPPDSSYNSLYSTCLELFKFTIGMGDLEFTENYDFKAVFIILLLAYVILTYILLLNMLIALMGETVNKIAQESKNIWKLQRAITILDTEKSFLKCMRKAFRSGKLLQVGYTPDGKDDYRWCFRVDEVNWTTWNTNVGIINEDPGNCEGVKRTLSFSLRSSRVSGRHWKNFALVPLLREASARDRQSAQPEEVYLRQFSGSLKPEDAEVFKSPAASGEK

Regarding `CC1CCN(c2nc(C(F)(F)F)ccc2CNC(=O)[C@@H](C)c2ccc(NS(C)(=O)=O)c(F)c2)CC1` [compound 2], the ED50 anti-allodynic efficacy in assay [1] is 0.9 mg/kg. In addition, the “effect on capsaicin-induced hypothermia” value in assay [2] is on record as “blocked capsaicin-induced hypothermia”. At human TRPV1 [3] (ratio versus 1), the “fold better than prototype 1 for CAP antagonism” value is reported as “approximately 100 fold”. In the case of `CCC1CCC(Sc2nc(C(F)(F)F)ccc2CNC(=O)C(C)c2ccc(NS(C)(=O)=O)c(F)c2)CC1` (centres unmarked) [compound 29, N-((2-(4-Ethylcyclohexylthio)-6-(trifluoromethyl)pyridin-3-yl)methyl)-2-(3-fluoro-4-(methylsulfonamido)phenyl)propanamide], the IC50 (commonly the concentration needed to halve the response being measured) on human TRPV1 [4] was over 1000 nM. With `CC(C(=O)NCc1ccc(C(F)(F)F)nc1SCc1cccs1)c1ccc(NS(C)(=O)=O)c(F)c1` (centres unmarked) [compound 38, 2-(3-Fluoro-4-(methylsulfonamido)phenyl)-N-((2-(thiophen-2-ylmethylthio)-6-(trifluoromethyl)pyridin-3-yl)methyl)propanamide], the half-maximal inhibitory concentration (IC50) on human TRPV1 [4] is over 1000 nM. As to `C[C@@H](C(=O)NCc1ccc(C(F)(F)F)nc1SC1CCCCC1)c1ccc(NS(C)(=O)=O)c(F)c1` [24R, (R)-N-((2-(Cyclohexylthio)-6-(trifluoromethyl)pyridin-3-yl)methyl)-2-(3-fluoro-4-(methylsulfonamido)phenyl)propanamide], the IC50 on human TRPV1 [4] was over 1000 nM. For the molecule `CC(C(=O)NCc1ccc(C(F)(F)F)nc1SCC1CCCCC1)c1ccc(NS(C)(=O)=O)c(F)c1` (centres unmarked) [compound 31, N-((2-(Cyclohexylmethylthio)-6-(trifluoromethyl)pyridin-3-yl)methyl)-2-(3-fluoro-4-(methylsulfonamido)phenyl)propanamide], the “fold less potent than 24” value on human TRPV1 [3] (ratio of Ki(CAP) versus 24) was found to be 2.5 fold. `CC(C)C[C@H](CN)CC(=O)O` [pregabalin]: the ED50 anti-allodynic efficacy in assay [1] is 42.2 mg/kg. As for `CC(C(=O)NCc1ccc(C(F)(F)F)nc1SCC(F)(F)F)c1ccc(NS(C)(=O)=O)c(F)c1` (centres unmarked) [compound 11, 2-(3-Fluoro-4-(methylsulfonamido)phenyl)-N-((2-(2,2,2-trifluoroethylthio)-6-(trifluoromethyl)pyridin-3-yl)methyl) propanamide], the IC50 on human TRPV1 [4] is over 1000 nM.

For `C[C@H](C(=O)NCc1ccc(C(F)(F)F)nc1SC1CCCCC1)c1ccc(NS(C)(=O)=O)c(F)c1` [24S, (S)-N-((2-(Cyclohexylthio)-6-(trifluoromethyl)pyridin-3-yl)methyl)-2-(3-fluoro-4-(methylsulfonamido)phenyl)propanamide], in assay [5], the “effect on capsaicin-induced hypothermia” value is on record as “blocked capsaicin-induced hypothermia”. Besides, the “inhibition of the effect of capsaicin on body temperature” value in assay [5] (at 15 min) was “partial inhibition”; in assay [5] (at 30 min), “completely inhibited”. `CC(C(=O)NCc1ccc(C(F)(F)F)nc1SC1CCCCC1C)c1ccc(NS(C)(=O)=O)c(F)c1` (centres unmarked) [compound 28, 2-(3-Fluoro-4-(methylsulfonamido)phenyl)-N-((2-(2-methylcyclohexylthio)-6-(trifluoromethyl)pyridin-3-yl)methyl)propanamide]: the IC50 on human TRPV1 [4] was over 1000 nM.

Consider `CC(C(=O)NCc1ccc(C(F)(F)F)nc1SCCC(=O)O)c1ccc(NS(C)(=O)=O)c(F)c1` (centres unmarked) [compound 20, 3-(3-((2-(3-Fluoro-4-(methylsulfonamido)phenyl)propanamido)methyl)-6-(trifluoromethyl)pyridin-2-ylthio) propanoic acid], for which the IC50 on human TRPV1 [4] is over 1000 nM.

Regarding `C[C@H](C(=O)NCc1ccc(C(C)(C)C)cc1)c1ccc(NS(C)(=O)=O)c(F)c1` [compound 1], in assay [1], the ED50 anti-allodynic efficacy was 26.6 mg/kg. As to `CC(C(=O)NCc1ccc(C(F)(F)F)nc1SCCC(=O)N1CCCC1)c1ccc(NS(C)(=O)=O)c(F)c1` (centres unmarked) [compound 22, 2-(3-Fluoro-4-(methylsulfonamido)phenyl)-N-((2-(3-oxo-3-(pyrrolidin-1-yl)propylthio)-6-(trifluoromethyl)pyridin-3-yl)methyl)propanamide], at human TRPV1 [4], the IC50 is over 1000 nM. In the case of `CC(C(=O)NCc1ccc(C(F)(F)F)nc1SC1CCCC1)c1ccc(NS(C)(=O)=O)c(F)c1` (centres unmarked) [compound 23, N-((2-(Cyclopentylthio)-6-(trifluoromethyl)pyridin-3-yl)methyl)-2-(3-fluoro-4-(methylsulfonamido)phenyl)propanamide], on human TRPV1 [4], the IC50 is over 1000 nM.

For `CC(C(=O)NCc1ccc(C(F)(F)F)nc1SCc1ccco1)c1ccc(NS(C)(=O)=O)c(F)c1` (centres unmarked) [compound 37, 2-(3-Fluoro-4-(methylsulfonamido)phenyl)-N-((2-(furan-2-ylmethylthio)-6-(trifluoromethyl)pyridin-3-yl)methyl)propanamide], the IC50 at human TRPV1 [4] was over 1000 nM. Take `CC(C(=O)NCc1ccc(C(F)(F)F)nc1S(=O)(=O)C1CCCCC1)c1ccc(NS(C)(=O)=O)c(F)c1` (centres unmarked) [compound 26, N-((2-(Cyclohexylsulfonyl)-6-(trifluoromethyl)pyridin-3-yl)methyl)-2-(3-fluoro-4-(methylsulfonamido)phenyl)propanamide]: on human TRPV1 [4], the IC50 was over 1000 nM. On the same count and under the same terms, the result for `CC(C(=O)NCc1ccc(C(F)(F)F)nc1[S+]([O-])C1CCCCC1)c1ccc(NS(C)(=O)=O)c(F)c1` (centres unmarked) [compound 25, N-((2-(Cyclohexylsulfinyl)-6-(trifluoromethyl)pyridin-3-yl)methyl)-2-(3-fluoro-4-(methylsulfonamido)phenyl)propanamide] reads over 1000 nM.
